# How the values were obtained:
# Format in all cases: functional
# Mus musculus [1] = test: Antimalarial activity against Plasmodium berghei strain in mice (Mus musculus) by parentral route and change in mean survival time in days was determined at 160 mg/kg subcutaneous dose
# Method in brief: (§1)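 Normal drug-sensitive P. berghei strain in mice. Test agents dissolved or suspended in peanut oil and given as a single sc dose 72 h postinfection, five mice per dose group. ΔMST = mean survival time of treated mice minus that of controls (days). 60-day survivors are excluded from the treated mean and scored as cured. Minimum active response is a 100% increase in MSTT.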
# Mus musculus [2] = test: Antimalarial activity against Plasmodium berghei strain in mice (Mus musculus) by parentral route and change in mean survival time in days was determined at 40 mg/kg subcutaneous dose; method in brief: as §1
# Mus musculus [3] = test: Antimalarial activity against Plasmodium berghei strain in mice (Mus musculus) by parentral route and change in mean survival time in days was determined at 640 mg/kg subcutaneous dose; method in brief: as §1
# Mus musculus [4] = test: Antimalarial activity against Plasmodium berghei strain in mice (Mus musculus) by parentral route and change in mean survival time in days was determined at 320 mg/kg subcutaneous dose; method in brief: as §1
# Mus musculus [5] = test: Antimalarial activity against Plasmodium berghei strain in mice (Mus musculus) by parentral route and change in mean survival time in days was determined at 80 mg/kg subcutaneous dose; method in brief: as §1
# L1210 [6] = test: Anti tumor activity against L1210 leukemia in tissue culture and the molar concentration required to reduce the number of L1210 cells; details: Mus musculus, L1210, read-out: ID50
# Method in brief: (§2)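 L1210 leukemia cells in tissue culture were incubated with the test drug for 2 days and the cell number was then assessed. ID50 is the molar drug concentration that reduces the number of L1210 cells by 50%.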
# L1210 [7] = test: Anti tumor activity against L1210 leukemia in tissue culture and the molar concentration required to reduce the number of L1210 cells by 50% was determined.; details: Mus musculus, L1210, read-out: ID50; method in brief: as §2
Structure (SMILES),Delta MST (Mus musculus [1]),Delta MST (Mus musculus [2]),Delta MST (Mus musculus [3]),Delta MST (Mus musculus [4]),Delta MST (Mus musculus [5]),IC50 (L1210 [6]),IC50 (L1210 [7])
O=S(=O)(c1ccc2ccccc2c1)c1ccc2nc(NO)nc(NO)c2c1,5.9 days,1.1 days,10.7 days,8.1 days,3.3 days,,
CN(N)c1nc(N)nc2ccc(S(=O)(=O)c3ccc4ccccc4c3)cc12,4.3 days,0.5 days,10.7 days,7.1 days,2.3 days,,
NNc1nc(N)nc2ccc(S(=O)(=O)c3ccc4ccccc4c3)cc12,2.3 days,0.5 days,4.5 days,3.5 days,1.3 days,,
CN(N)c1nc(N)nc2ccc(Sc3cccc(C(F)(F)F)c3)cc12,12.3 days,5.7 days,,,8.9 days,,
NNc1nc(N)nc2ccc(Sc3cccc(C(F)(F)F)c3)cc12,6.9 days,0.5 days,15.7 days,11.9 days,3.1 days,,
Nc1nc(N)c2cc(S(=O)(=O)c3ccc4ccccc4c3)ccc2n1,,,,,,0.11 µM,
CONc1nc(N)nc2ccc(Sc3cccc(C(F)(F)F)c3)cc12,9.7 days,5.7 days,,,6.9 days,,24 µM
CONc1nc(N)nc2ccc(S(=O)(=O)c3ccc4ccccc4c3)cc12,9.1 days,3.9 days,,12.7 days,5.7 days,,
Nc1nc(NO)c2cc(S(=O)(=O)c3ccc4ccccc4c3)ccc2n1,11.1 days,6.1 days,15.3 days,14.1 days,8.9 days,,
Nc1nc(NO)c2cc(Sc3cccc(C(F)(F)F)c3)ccc2n1,8.1 days,3.5 days,,10.3 days,5.1 days,,
ONc1nc(NO)c2cc(Sc3cccc(C(F)(F)F)c3)ccc2n1,9.7 days,1.7 days,,10.7 days,3.1 days,,
